Test results reported in paper PMC8178204 (Cancer research, 2021).

Experiments:
LC3, p62, LAMP2 = assay: Immunoblot time course of autophagy-degraded proteins in SW480 cells; type: cell-based, human; details: for p62 accumulation, p38MAPK inhibitor alone: SW480, 1 or 3 days
SW480 cells = assay: Cell survival, dead cells and proliferation of SW480 cells; type: cell-based, human; details: SW480, 0.125 μM WX8 and/or 5 μM SB202190
[1] = tested on: SW480 colon adenocarcinoma xenografts; assay: SW480 xenograft in nude mice; details: for reduction of tumor growth: 20 mg/kg WX8 and/or 12.5 mg/kg SB202190, day 22; for Ki-67 positive tumor cells: tumor sections
12 cancer lines = assay: Cell survival after 3 days, viable cell count with FACS; type: cell-based, human; details: read-out: median IC50 (concentration that cause 50% reduction in cell survival), 3 days of treatment
Cathepsin D = Cathepsin D maturation in SW480 cells; type: cell-based, human; details: SW480, 0.125 μM WX8 with or without 5 μM SB202190
Outline: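 SW480 cells were cultured for the indicated times with 0.125 μM WX8, 5 μM SB202190, or both, each diluted 1:1,000 from DMSO stocks, with DMSO as vehicle. Cells were trypsinized and pooled with unattached cells, then lysed in SDS sample buffer. Precursor and mature Cathepsin D were immunoblotted (nitrocellulose, peroxidase secondary, chemiluminescence) and quantified by densitometry of low-exposure images.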

[2] = tested on: HCT116 and A375 (sensitive), WI38 and Hs27 (resistant) cell lines; assay: Cell survival, sensitive versus resistant cell lines; type: cell-based, human
[3] = tested on: 8 normal fibroblast cell lines; assay: Cell survival after 3 days, viable cell count with FACS; type: cell-based, human; details: read-out: median IC50 (concentration that cause 50% reduction in cell survival), 3 days of treatment
MCF10A cells = assay: Cell survival of MCF10A cells after p38MAPK siRNA depletion; type: cell-based, human; details: 0.5 μM WX8, 3 days
LC3, p62 = type: cell-based, human; details: 0.5 μM WX8, all four cell lines
[4] = SW480, 0.125 μM WX8 and/or 5 μM SB202190
[5] = 20 mg/kg WX8 and/or 12.5 mg/kg SB202190

Row | Compound | p62 accumulation, p38MAPK inhibitor alone (LC3, p62, LAMP2) | LAMP2 level increase (LC3, p62, LAMP2; [4]) | p62 level increase (LC3, p62, LAMP2; [4]) | total LC3 protein accumulation above initial levels (LC3, p62, LAMP2; [4]) [fold] | effect on proliferation (cell divisions per day) over time (SW480 cells) | adverse effects (mouse behavior, body weight) ([1]; daily intraperitoneal, 20 mg/kg WX8 and/or 12.5 mg/kg SB202190) | reduction of tumor growth ([1]; daily intraperitoneal) [%] | Ki-67 positive tumor cells [1, 5] | time course of LC3 and p62 protein levels (LC3, p62, LAMP2; [4]) | IC50 (12 cancer lines) [µM] | day at which active Cathepsin D reappeared (Cathepsin D) [days] | difference in sensitivity to WX8 between sensitive and resistant cell lines [2] | IC50 [3] [µM] | reduction of cell survival (MCF10A cells; control siRNA-transfected cells) [%] | reduction of cell survival (MCF10A cells; highest levels of p38MAPK depletion) [%] | Total LC3 and the LC3-II/I ratio (LC3, p62) | p62 level (LC3, p62)
1 | CC(C)(C)Cn1c(N)nc2ccc(-c3[nH]c(C(C)(C)C)nc3-c3ccc(F)cc3)nc21 [LY2228820] | caused accumulation of p62 | – | – | – | – | – | – | – | – | – | – | – | – | – | – | – | –
2 | Oc1ccc(-c2nc(-c3ccncc3)c(-c3ccc(F)cc3)[nH]2)cc1 [SB202190] | caused accumulation of p62 | about 3 fold | about 3 fold | 2 | reduced proliferation for up to two days | No adverse effects were apparent | 28 | about 75% | – | – | – | – | – | – | – | – | –
3 | C(=N\Nc1nc(Nc2ccccc2)nc(N2CCOCC2)n1)/c1c[nH]c2ccccc12 [WX8] | – | about 3 fold | about 3 fold | 5 | reduced proliferation for up to two days | – | 22 | about 75% | peaked on day 2 | 0.2 | 3 | approximately 16 fold | 2.7 | 20 | 65 | increased | p62 accumulation
